From ChEMBL document CHEMBL1154639, “Application of Huisgen (3+2) cycloaddition reaction: synthesis of 1-(2,3-dihydrobenzofuran-2-yl-methyl [1,2,3]-triazoles and their antitubercular evaluations” (2010) come the findings set out here.

SMILES strings stand for the structures. Values after ≈ are worked out from the molar mass of the structure shown.

For this assay, the system named is Mycobacterium tuberculosis. The assay is described as follows: Antitubercular activity against Mycobacterium tuberculosis H37Rv after 30 days by agar microdilution method. In kind it is functional. Put shortly:
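M. tuberculosis H37Rv grown on L-J medium, harvested into 0.85% saline with 0.05% Tween-80. Compounds from a 1 mg/mL DMSO stock, two-fold dilutions in Middlebrook 7H10 agar slants with OADC. Slants preincubated 24 h at 37 °C, then streaked with 5 × 10^4 bacilli per tube and held at 37 °C. Growth read at 30 days against drug-free controls; MIC determined.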

Broadly, the MIC is the lowest concentration found to suppress growth. As to `Cc1ccc(C)c2c1CC(Cn1cc(CO)nn1)O2` (stereo not given), the MIC came to 12.5 µg/mL (≈ 48.2 µM). With `CCCCCc1cn(CC2Cc3cc(C#N)ccc3O2)nn1` (stereo not given) the figure was more than 12.5 µg/mL. The compound `Cc1ccc(C)c2c1CC(CN=[N+]=[N-])O2` (stereo not given) gave a minimal inhibitory concentration (MIC) of more than 12.5 µg/mL. With `CCCCCCc1cn(CC2Cc3cc(C#N)ccc3O2)nn1` (stereo not given) the figure was more than 12.5 µg/mL; with `N#Cc1ccc2c(c1)CC(Cn1cc(Cc3ccccc3)nn1)O2` (stereo not given), more than 12.5 µg/mL; with `O=Cc1ccc2c(c1)CC(Cn1cc(-c3ccccc3)nn1)O2` (stereo not given), more than 12.5 µg/mL. The same measure for `CCCCCC(O)c1cn(CC2Cc3cc(C#N)ccc3O2)nn1` (stereo not given): more than 25 µg/mL; for `O=Cc1ccc2c(c1)CC(Cn1cc(Cc3ccccc3)nn1)O2` (stereo not given): more than 12.5 µg/mL; for `[N-]=[N+]=NCC1Cc2cc(C=O)ccc2O1` (stereo not given): more than 12.5 µg/mL. `CCCCCc1cn(CC2Cc3cc(C=O)ccc3O2)nn1` (stereo not given) showed an MIC of 12.5 µg/mL (≈ 41.8 µM).

Turning to `c1ccc(Cc2cn(CC3Cc4c(ccc5ccccc45)O3)nn2)cc1` (stereo not given), the MIC is more than 12.5 µg/mL. `CCCCCc1cn(CC2Cc3c(ccc4ccccc34)O2)nn1` (stereo not given) showed an MIC of 12.5 µg/mL (≈ 38.9 µM). The same measure for `CCCCCc1cn(CC2Cc3c(C)ccc(C)c3O2)nn1` (stereo not given): more than 12.5 µg/mL; for `OCc1cn(CC2Cc3c(ccc4ccccc34)O2)nn1` (stereo not given): more than 12.5 µg/mL; for `Cc1ccc(C)c2c1CC(Cn1cc(Cc3ccccc3)nn1)O2` (stereo not given): more than 12.5 µg/mL. The same measure for `CCCCCCc1cn(CC2Cc3c(C)ccc(C)c3O2)nn1` (stereo not given): more than 12.5 µg/mL; for `N#Cc1ccc2c(c1)CC(CN=[N+]=[N-])O2` (stereo not given): more than 12.5 µg/mL; for `c1ccc(-c2cn(CC3Cc4c(ccc5ccccc45)O3)nn2)cc1` (stereo not given): more than 12.5 µg/mL. With `Cc1ccc(C)c2c1CC(Cn1cc(-c3ccccc3)nn1)O2` (stereo not given) the figure was more than 12.5 µg/mL; with `Cc1ccc(C)c2c1CC(Cn1cc(CCO)nn1)O2` (stereo not given), more than 12.5 µg/mL. Compound `N#Cc1ccc2c(c1)CC(Cn1cc(CCO)nn1)O2` (stereo not given) showed an MIC of more than 12.5 µg/mL.

`[N-]=[N+]=NCC1Cc2c(ccc3ccccc23)O1` (stereo not given) came in with an MIC of 3.12 µg/mL (≈ 13.9 µM). With `CCCCCCc1cn(CC2Cc3cc(C=O)ccc3O2)nn1` (stereo not given) the figure was 6.25 µg/mL (≈ 19.9 µM); with `OCCc1cn(CC2Cc3c(ccc4ccccc34)O2)nn1` (stereo not given), more than 12.5 µg/mL; with `O=Cc1ccc2c(c1)CC(Cn1cc(CO)nn1)O2` (stereo not given), more than 12.5 µg/mL. With `N#Cc1ccc2c(c1)CC(Cn1cc(CO)nn1)O2` (stereo not given) the figure was more than 25 µg/mL; with `N#Cc1ccc2c(c1)CC(Cn1cc(-c3ccccc3)nn1)O2` (stereo not given), more than 12.5 µg/mL; with `CCCCCC(O)c1cn(CC2Cc3c(C)ccc(C)c3O2)nn1` (stereo not given), more than 12.5 µg/mL. With `CC[C@@H](CO)NCCN[C@@H](CC)CO` [ETHAMBUTOL] the figure was 3.25 µg/mL (≈ 15.9 µM); with `NNC(=O)c1ccncc1` [ISONIAZID], 0.75 µg/mL (≈ 5.47 µM).
